≈ marks a conversion by molar mass, not a printed value.
Legend:
Human alphaherpesvirus 1 [1] = assay: Evaluation of antiviral activity against Herpes simplex virus type 1 (HSV-1) strain KOS.; format: functional
In short: (§1)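 Virus-induced cytopathogenicity scored in primary rabbit kidney cell cultures. Value is the minimum concentration reducing cytopathogenicity by 50%. Cytotoxicity on uninfected cells was read as the minimal concentration causing a microscopically detectable change in normal cell morphology, tested up to 400 μg/mL.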

Human alphaherpesvirus 1 [2] = assay: Evaluation of antiviral activity against Herpes simplex virus type 1 (HSV-1) strain F; format: functional; in short: as §1
L1210 [3] = assay: Evaluation of cytostatic activity by using antitumor assays against murine leukemia L1210 cells; format: functional; conditions: Mus musculus, read-out: ID50 (the source's name)
Human alphaherpesvirus 2 [4] = assay: Evaluation of antiviral activity against Herpes simplex virus type 2 (HSV-2) strain G; format: functional; in short: as §1
L1210 [5] = assay: Evaluation of antitumor activity against mutant murine leukemia L1210 cells; format: functional; conditions: Mus musculus, read-out: ID50 (the source's name)
In short: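 Proliferation of mutant murine leukemia L1210/BdUrd cells, selected from parental L1210/0 for growth in 260 μg/mL 5-bromo-2'-deoxyuridine. Value is the dose inhibiting proliferation by 50%.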

[6] = test system: Vesicular stomatitis virus; assay: Evaluation of antiviral activity against Vesicular stomatitis virus.; format: functional; in short: as §1
Homo sapiens = species: Homo sapiens; assay: Evaluation for antitumor activity against human lymphoblast Raji cells; format: functional; conditions: for IC50: Homo sapiens, Raji, read-out: ID50 (the source's name)
Raji = assay: Evaluation of antitumor activity against thymidine kinase deficient Raji cell line; format: functional; conditions: Homo sapiens, read-out: ID50 (the source's name)
Human alphaherpesvirus 2 [7] = assay: Evaluation of antiviral activity against Herpes simplex virus type 2 (HSV-2) strain 196.; format: functional; in short: as §1
[8] = biological target: Thymidylate synthase (Mus musculus) (UniProt P07607); assay: Compound was evaluated for the inhibition of L1210 Thymidylate synthase
In short: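 Thymidylate (dTMP) synthetase inhibition measured with a partially purified extract of L1210 cells as the enzyme source.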

Vaccinia virus = assay: Evaluation of antiviral activity against Vaccinia virus; format: functional; conditions: Orthopoxvirus vaccinia; in short: as §1
Human alphaherpesvirus 2 [9] = assay: Evaluation of antiviral activity against Herpes simplex virus type 2 (HSV-2) strain Lyons; format: functional; in short: as §1
Human alphaherpesvirus 1 [10] = assay: Evaluation of antiviral activity against Herpes simplex virus type 1 (HSV-1) strain McIntyre; format: functional; in short: as §1
[11] = biological target: Thymidylate synthase (Mus musculus) (UniProt P07607)
[12] = biological target: Thymidylate synthase (Mus musculus) (UniProt P07607); assay: Compound was evaluated for the inhibition of L1210 thymidylate synthetase (L1210 dTMP)
In short: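 Enzyme source was a partially purified extract of murine leukemia L1210 cells. The dTMP synthetase assay followed an earlier published method, and no reaction conditions are given here.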

Human alphaherpesvirus 1 [13] = assay: Compound was evaluated for the antiviral activity against Herpes simplex virus type 1 (HSV-1) strain F; format: functional; conditions: read-out: ID50 (the source's name); in short: as §1
Human alphaherpesvirus 1 [14] = assay: Compound was evaluated for the antiviral activity against Herpes simplex virus type 1 (HSV-1) strain KOS.; format: functional; conditions: read-out: ID50 (the source's name); in short: as §1
[15] = test system: Vesicular stomatitis virus; assay: Compound was evaluated for the antiviral activity against Vesicular stomatitis virus.; format: functional; in short: as §1

Sequence of Thymidylate synthase (Mus musculus) (P07607 whole entry, looked up): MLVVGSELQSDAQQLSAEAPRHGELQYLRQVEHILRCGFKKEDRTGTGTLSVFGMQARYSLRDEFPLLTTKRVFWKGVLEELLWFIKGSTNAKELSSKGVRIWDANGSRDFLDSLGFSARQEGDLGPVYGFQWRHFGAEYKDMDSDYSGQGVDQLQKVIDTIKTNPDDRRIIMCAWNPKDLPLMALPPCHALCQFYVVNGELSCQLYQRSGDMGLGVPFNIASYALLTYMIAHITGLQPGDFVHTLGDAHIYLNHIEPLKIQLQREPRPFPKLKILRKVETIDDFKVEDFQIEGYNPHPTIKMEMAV

Structure (SMILES)	MIC50 (Human alphaherpesvirus 1 [1]) [µg/mL]	MIC50 (Human alphaherpesvirus 1 [2]) [µg/mL]	IC50 (L1210 [3]) [µg/mL]	MIC50 (Human alphaherpesvirus 2 [4]) [µg/mL]	IC50 (L1210 [5]) [µg/mL]	MIC50 [6] [µg/mL]	IC50 (Homo sapiens) [µg/mL]	IC50 (Raji) [µg/mL]	MIC50 (Human alphaherpesvirus 2 [7]) [µg/mL]	Ki/Km [8]	MIC50 (Vaccinia virus) [µg/mL]	MIC50 (Human alphaherpesvirus 2 [9]) [µg/mL]	MIC50 (Human alphaherpesvirus 1 [10]) [µg/mL]	Ki/Km [11]	Ki/Km [12]	IC50 (Human alphaherpesvirus 1 [13]) [µg/mL]	IC50 (Human alphaherpesvirus 1 [14]) [µg/mL]	MIC50 [15] [µg/mL]	ID50 (Homo sapiens) [µg/mL]
N.O=c1[nH]c(=O)n([C@H]2C[C@@H]3O[PH](O)(O)OC[C@H]3O2)cc1C(F)(F)F	10	20	0.116	10	22	> 400	1.81	≥ 500	40	30.4	0.4	10	10						
O=c1[nH]c(=O)n([C@H]2C[C@H](O)[C@@H](COP(=O)(O)O)O2)cc1Br	0.2 (≈ 0.517 µM)	0.2 (≈ 0.517 µM)	34.6 (≈ 89.4 µM)	0.2 (≈ 0.517 µM)	457 (≈ 1180 µM)	> 400	26 (≈ 67.2 µM)	> 1000	0.2 (≈ 0.517 µM)	2.16	0.07 (≈ 0.181 µM)	0.07 (≈ 0.181 µM)	0.2 (≈ 0.517 µM)						
O=c1[nH]c(=O)n([C@H]2C[C@H](O)[C@@H](CO)O2)cc1Cl [CHLORODEOXYURIDINE]	2 (≈ 7.61 µM)	0.7 (≈ 2.67 µM)	21.3 (≈ 81.1 µM)	1 (≈ 3.81 µM)	339 (≈ 1290 µM)	> 400	8.54 (≈ 32.5 µM)	> 1000	2 (≈ 7.61 µM)		0.2 (≈ 0.761 µM)	2 (≈ 7.61 µM)	2 (≈ 7.61 µM)						
O=c1[nH]c(=O)n([C@H]2C[C@H](O)[C@@H](COP(=O)(O)O)O2)cc1I	0.2 (≈ 0.461 µM)	0.4 (≈ 0.921 µM)	31 (≈ 71.4 µM)	0.4 (≈ 0.921 µM)	> 500	> 400	6.8 (≈ 15.7 µM)	> 500	0.7 (≈ 1.61 µM)		0.2 (≈ 0.461 µM)	0.2 (≈ 0.461 µM)	0.2 (≈ 0.461 µM)	3.54					
N.O=c1[nH]c(=O)n([C@H]2C[C@@H]3O[PH](O)(O)OC[C@H]3O2)cc1F	> 400	> 400	0.06	≥ 300	7.4	> 400	0.164	19	≥ 400		1.5	≥ 200	> 400		38				
O=c1[nH]c(=O)n([C@H]2C[C@H](O)[C@@H](COP(=O)(O)O)O2)cc1/C=C/Br	0.02 (≈ 0.0484 µM)	0.02 (≈ 0.0484 µM)		20 (≈ 48.4 µM)		> 400			> 400		7 (≈ 16.9 µM)	100 (≈ 242 µM)	0.02 (≈ 0.0484 µM)						
O=c1[nH]c(=O)n([C@H]2C[C@H](O)[C@@H](CO)O2)cc1C(F)(F)F [TRIFLURIDINE]	0.7 (≈ 2.36 µM)	0.7 (≈ 2.36 µM)	0.006 (≈ 0.0203 µM)	0.6 (≈ 2.03 µM)	47 (≈ 159 µM)	> 40	0.15 (≈ 0.506 µM)	180 (≈ 608 µM)	1 (≈ 3.38 µM)		0.2 (≈ 0.675 µM)	1 (≈ 3.38 µM)	0.7 (≈ 2.36 µM)						
COP1(=O)OC[C@H]2O[C@@H](n3cc(Br)c(=O)[nH]c3=O)C[C@@H]2O1 (stereo partly specified)	> 200	> 200	> 100	> 200	> 100	> 200	> 100	> 100	> 200		10 (≈ 26.1 µM)	70 (≈ 183 µM)	> 200						
O=c1[nH]c(=O)n([C@H]2C[C@H](O)[C@@H](COP(=O)(O)O)O2)cc1C(F)(F)F	0.7 (≈ 1.86 µM)	0.7 (≈ 1.86 µM)	0.017 (≈ 0.0452 µM)	0.7 (≈ 1.86 µM)	38 (≈ 101 µM)	> 400	0.169 (≈ 0.449 µM)	212 (≈ 564 µM)	0.7 (≈ 1.86 µM)	0.061	0.2 (≈ 0.532 µM)	0.6 (≈ 1.59 µM)	0.4 (≈ 1.06 µM)						
COP1(=O)OC[C@H]2O[C@@H](n3cc(I)c(=O)[nH]c3=O)C[C@@H]2O1 (stereo partly specified)				300 (≈ 698 µM)		> 400			300 (≈ 698 µM)		20 (≈ 46.5 µM)	150 (≈ 349 µM)	70 (≈ 163 µM)			150 (≈ 349 µM)	150 (≈ 349 µM)		
O=c1[nH]c(=O)n([C@H]2C[C@H](O)[C@@H](CO)O2)cc1/C=C/Br [BRIVUDINE]	0.02 (≈ 0.06 µM)	0.02 (≈ 0.06 µM)		4 (≈ 12 µM)		> 400			70 (≈ 210 µM)		4 (≈ 12 µM)	7 (≈ 21 µM)	0.07 (≈ 0.21 µM)						
N.O=c1[nH]c(=O)n([C@H]2C[C@@H]3O[PH](O)(O)OC[C@H]3O2)cc1I	2	2	≥ 500	10	> 500	> 400	54	> 500	20	> 355	2	7	7						
N.O=c1[nH]c(=O)n([C@H]2C[C@@H]3O[PH](O)(O)OC[C@H]3O2)cc1Cl	20	100	337	40	> 1000		337	> 1000	150		2	20	100		> 356			> 400	
N.O=c1[nH]c(=O)n([C@H]2C[C@@H]3O[PH](O)(O)OC[C@H]3O2)cc1Br	2	2	457	2	> 1000	> 400	224	> 1000	20	> 354	1	2	2						
O=c1[nH]c(=O)n([C@H]2C[C@@H]3OP(=O)(OCc4ccccc4)OC[C@H]3O2)cc1I (stereo partly specified)	20 (≈ 39.5 µM)	7 (≈ 13.8 µM)	> 100	20 (≈ 39.5 µM)	> 100	> 200	> 100	> 100	70 (≈ 138 µM)		2 (≈ 3.95 µM)	7 (≈ 13.8 µM)	20 (≈ 39.5 µM)						69 (≈ 136 µM)
O=c1[nH]c(=O)n([C@H]2C[C@H](O)[C@@H](CO)O2)cc1Br [BROXURIDINE]	0.2 (≈ 0.651 µM)	0.2 (≈ 0.651 µM)	33.8 (≈ 110 µM)	0.2 (≈ 0.651 µM)	> 1000	> 400	17.5 (≈ 57 µM)	> 1000	0.2 (≈ 0.651 µM)		0.07 (≈ 0.228 µM)	0.07 (≈ 0.228 µM)	0.2 (≈ 0.651 µM)						
O=c1[nH]c(=O)n([C@H]2C[C@H](O)[C@@H](COP(=O)(O)O)O2)cc1F [5-FLUORODEOXYURIDYLATE]	10 (≈ 30.7 µM)	10 (≈ 30.7 µM)	0.003 (≈ 0.0092 µM)	7 (≈ 21.5 µM)	3 (≈ 9.2 µM)	> 200	0.013 (≈ 0.0399 µM)	2.41 (≈ 7.39 µM)	100 (≈ 307 µM)	0.018	0.2 (≈ 0.613 µM)	20 (≈ 61.3 µM)	10 (≈ 30.7 µM)						
O=c1[nH]c(=O)n([C@H]2C[C@H](O)[C@@H](CO)O2)cc1I [IDOXURIDINE]	0.2 (≈ 0.565 µM)	0.2 (≈ 0.565 µM)	16 (≈ 45.2 µM)	0.2 (≈ 0.565 µM)	> 500	> 400	8 (≈ 22.6 µM)	> 500	0.4 (≈ 1.13 µM)		0.2 (≈ 0.565 µM)	0.1 (≈ 0.282 µM)	0.2 (≈ 0.565 µM)						
O=c1[nH]c(=O)n([C@H]2C[C@H](O)[C@@H](CO)O2)cc1F [FLOXURIDINE]	6 (≈ 24.4 µM)	8 (≈ 32.5 µM)	0.02 (≈ 0.0812 µM)	8 (≈ 32.5 µM)	1.8 (≈ 7.31 µM)	> 200	0.004 (≈ 0.0162 µM)	1.55 (≈ 6.3 µM)	150 (≈ 609 µM)		0.1 (≈ 0.406 µM)	10 (≈ 40.6 µM)	4 (≈ 16.2 µM)						
